Experimental data published in ChEMBL document CHEMBL1149694, “5-(3-Cyclopentyl-2-thioxo-2,3-dihydro-1H-benzimidazol-5-yl)-1-methyl-1H-pyrrole-2-carbonitrile: A novel, highly potent, selective, and orally active non-steroidal progesterone receptor agonist” (Bioorg Med Chem, 2007).
The source made the active and inactive calls. The rule behind the calls is not given here.

How the values were obtained:
Progesterone receptor [1] = molecular target: T1, Progesterone receptor (Homo sapiens, UniProt P06401); assay: (§1) Agonist activity at progesterone receptor expressed in T47D cells by alkaline phosphatase assay; format: functional, cell-based
T1 sequence (P06401 whole entry): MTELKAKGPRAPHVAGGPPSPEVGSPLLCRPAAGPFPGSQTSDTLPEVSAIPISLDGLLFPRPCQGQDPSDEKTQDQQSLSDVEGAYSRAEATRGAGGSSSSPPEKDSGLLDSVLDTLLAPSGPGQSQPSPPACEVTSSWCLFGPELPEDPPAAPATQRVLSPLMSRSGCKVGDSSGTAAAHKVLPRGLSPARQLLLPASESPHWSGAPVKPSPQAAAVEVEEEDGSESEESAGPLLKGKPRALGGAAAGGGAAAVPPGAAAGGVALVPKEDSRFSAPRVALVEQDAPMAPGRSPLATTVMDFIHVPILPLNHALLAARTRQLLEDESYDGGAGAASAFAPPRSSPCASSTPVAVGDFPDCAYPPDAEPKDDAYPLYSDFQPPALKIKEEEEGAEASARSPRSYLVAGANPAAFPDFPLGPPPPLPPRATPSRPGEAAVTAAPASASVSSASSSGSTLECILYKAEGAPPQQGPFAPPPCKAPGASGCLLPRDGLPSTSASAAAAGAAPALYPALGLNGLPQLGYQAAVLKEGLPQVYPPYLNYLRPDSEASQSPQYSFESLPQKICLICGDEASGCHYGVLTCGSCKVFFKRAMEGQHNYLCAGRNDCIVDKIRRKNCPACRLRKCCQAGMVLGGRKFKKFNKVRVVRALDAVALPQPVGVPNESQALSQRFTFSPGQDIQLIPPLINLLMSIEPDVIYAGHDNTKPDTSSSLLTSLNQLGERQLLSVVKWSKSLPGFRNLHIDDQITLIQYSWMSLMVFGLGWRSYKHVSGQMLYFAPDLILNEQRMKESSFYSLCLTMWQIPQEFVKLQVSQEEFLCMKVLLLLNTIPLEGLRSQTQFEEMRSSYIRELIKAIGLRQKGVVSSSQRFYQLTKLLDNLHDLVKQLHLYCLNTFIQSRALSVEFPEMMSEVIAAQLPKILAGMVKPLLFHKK
In short: (§2)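 Human T47D breast carcinoma cells; alkaline phosphatase activity measured. EC50 is the concentration giving 50% effect; efficacy shown in parentheses. Average of at least duplicate determinations.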

[2] = molecular target: T2, Progesterone receptor (Homo sapiens) (UniProt P06401); assay: (§3) Antagonist activity at progesterone receptor expressed in T47D cells assessed as inhibition of progesterone-induced alkaline phosphatase activity; format: functional, cell-based; conditions: for inhibition: concentration not given here
T2 sequence (whole entry): T1 sequence (P06401 whole entry)
In short: (§4)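 Human T47D breast carcinoma cells stimulated with 1 nM progesterone; compound inhibition of induced alkaline phosphatase activity. IC50 is 50% inhibition. Average of at least duplicate determinations.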

[3] = molecular target: T2, Progesterone receptor (Homo sapiens); assay: Agonist activity at progesterone receptor expressed in T47D cells relative to progesterone; format: functional, cell-based
In short: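 Human T47D breast carcinoma cells; agonist mode; read-out is alkaline phosphatase activity; values are the average of at least duplicate determinations.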

Rattus norvegicus [4] = assay: Effect on estrogen-induced synthesis of complement component C3 in sc dosed Sprague-Dawley rat uterus epithelial cells; format: functional, Epithelial cell
In short: (§5)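 Adult ovariectomized Sprague–Dawley rats (60-day-old, surgery at least 8 days before dosing), groups of six, acclimated at least 72 h. Compound given once daily for 2 days, by sc injection or oral gavage, in 10% ethanol/corn oil. Ethinyl estradiol given orally on day 2. Uteri taken about 24 h later. C3 mRNA measured by Northern blot, normalized to 28S rRNA. Log-transformed ratios; Huber M-estimator.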

Progesterone receptor [5] = molecular target: T1, Progesterone receptor; assay: as §3; format: functional, cell-based; in short: as §4
Progesterone receptor [6] = molecular target: T1, Progesterone receptor; assay: Binding affinity to cytosolic PR in T47D cells by competition binding assay; format: cell-based
[7] = molecular target: T2, Progesterone receptor (Homo sapiens); assay: as §1; format: functional, cell-based; in short: as §2
Cynomolgus monkey = assay: Inhibition of ovulation-induced progesterone levels in po dosed cynamologous monkey; format: functional, Macaca fascicularis
In short: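 Cynomolgus monkeys dosed orally once daily from day 2 to 28 of the menstrual cycle; vehicle 2% Tween 80/0.5% methylcellulose. Serum progesterone sampled three times weekly until the next menses. Ovulation inferred from the progesterone pattern.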

Glucocorticoid receptor [8] = molecular target: T3, Glucocorticoid receptor (Homo sapiens, UniProt P04150); assay: Agonist activity at glucocorticoid receptor expressed in L929 cells by HRE-tk luciferase assay
T3 sequence (P04150 whole entry): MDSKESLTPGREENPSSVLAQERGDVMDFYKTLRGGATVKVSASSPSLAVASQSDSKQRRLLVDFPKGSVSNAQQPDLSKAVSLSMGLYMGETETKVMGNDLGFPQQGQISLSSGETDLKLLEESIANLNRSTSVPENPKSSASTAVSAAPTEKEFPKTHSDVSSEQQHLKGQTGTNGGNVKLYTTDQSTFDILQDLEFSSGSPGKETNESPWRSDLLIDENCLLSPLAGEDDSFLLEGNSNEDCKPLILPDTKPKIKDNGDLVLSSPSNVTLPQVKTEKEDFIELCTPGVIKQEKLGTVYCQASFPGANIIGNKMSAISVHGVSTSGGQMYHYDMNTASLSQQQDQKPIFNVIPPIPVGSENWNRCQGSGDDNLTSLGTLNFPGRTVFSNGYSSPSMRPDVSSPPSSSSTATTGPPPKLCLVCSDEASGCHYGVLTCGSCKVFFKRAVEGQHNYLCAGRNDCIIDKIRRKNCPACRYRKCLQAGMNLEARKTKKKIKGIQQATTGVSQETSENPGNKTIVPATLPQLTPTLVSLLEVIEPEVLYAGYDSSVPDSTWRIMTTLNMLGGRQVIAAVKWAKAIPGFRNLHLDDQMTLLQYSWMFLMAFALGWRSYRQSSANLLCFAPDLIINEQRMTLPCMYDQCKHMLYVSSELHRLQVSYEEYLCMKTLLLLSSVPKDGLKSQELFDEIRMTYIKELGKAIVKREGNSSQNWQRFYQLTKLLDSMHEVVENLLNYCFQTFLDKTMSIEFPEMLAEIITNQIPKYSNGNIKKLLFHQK

Glucocorticoid receptor [9] = molecular target: T3, Glucocorticoid receptor; assay: Antagonist activity at glucocorticoid receptor expressed in L929 cells by HRE-tk luciferase assay
Rattus norvegicus [10] = assay: Effect on uterine decidualization in po dosed ovariectomized Sprague-Dawley rat after 7 days; format: organism-based; conditions: 168 h
In short: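 Ovariectomized mature Sprague–Dawley rats (~60-day-old, 230 g), groups of 4–5, dosed once daily for 7 days by gavage. Half-log dose steps. One uterine horn decidually stimulated; the contralateral horn is the control. Horns weighed about 24 h after the last dose. D-horn/C-horn ratio log-transformed; Huber M-estimator; ANOVA and nonlinear dose–response fitting.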

Rattus norvegicus [11] = assay: Effect on estrogen-induced synthesis of complement component C3 in po dosed Sprague-Dawley rat uterus epithelial cells; format: functional; conditions: Epithelial cell; in short: as §5
[12] = Clearance in rat at 1 mg/kg, iv; format: ADME, organism-based; set-up: dose 1 mg/kg, route intravenous; conditions: in vivo
In short: (§6)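 Female rats, single dose of 1 mg/kg given as IV bolus or orally. AUC0–∞, clearance, volume of distribution and terminal half-life taken from the IV arm. Oral exposure gives AUC0–∞; bioavailability from oral versus IV exposure.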

[13] = Volume of distribution in rat at 1 mg/kg, iv; format: ADME, organism-based; set-up: dose 1 mg/kg, route intravenous; conditions: in vivo; in short: as §6
[14] = Terminal half life in rat at 1 mg/kg, iv; format: ADME, organism-based; set-up: dose 1 mg/kg, route intravenous; conditions: in vivo; in short: as §6
[15] = AUC (0 to infinity) in rat at 1 mg/kg, iv; format: ADME, organism-based; set-up: time infinity, dose 1 mg/kg, route intravenous; conditions: plasma; in short: as §6
[16] = AUC (0 to infinity) in rat at 1 mg/kg, po; format: ADME, organism-based; set-up: time infinity, dose 1 mg/kg, route oral; conditions: plasma; in short: as §6
[17] = Bioavailability in rat at 1 mg/kg, po; format: ADME, organism-based; conditions: in vivo; in short: as §6
Androgen receptor [18] = molecular target: T4, Androgen receptor (Homo sapiens, UniProt P10275); assay: Agonist activity at androgen receptor expressed in mouse fibroblast L929 cells by HRE-tk luciferase assay
T4 sequence (P10275 whole entry): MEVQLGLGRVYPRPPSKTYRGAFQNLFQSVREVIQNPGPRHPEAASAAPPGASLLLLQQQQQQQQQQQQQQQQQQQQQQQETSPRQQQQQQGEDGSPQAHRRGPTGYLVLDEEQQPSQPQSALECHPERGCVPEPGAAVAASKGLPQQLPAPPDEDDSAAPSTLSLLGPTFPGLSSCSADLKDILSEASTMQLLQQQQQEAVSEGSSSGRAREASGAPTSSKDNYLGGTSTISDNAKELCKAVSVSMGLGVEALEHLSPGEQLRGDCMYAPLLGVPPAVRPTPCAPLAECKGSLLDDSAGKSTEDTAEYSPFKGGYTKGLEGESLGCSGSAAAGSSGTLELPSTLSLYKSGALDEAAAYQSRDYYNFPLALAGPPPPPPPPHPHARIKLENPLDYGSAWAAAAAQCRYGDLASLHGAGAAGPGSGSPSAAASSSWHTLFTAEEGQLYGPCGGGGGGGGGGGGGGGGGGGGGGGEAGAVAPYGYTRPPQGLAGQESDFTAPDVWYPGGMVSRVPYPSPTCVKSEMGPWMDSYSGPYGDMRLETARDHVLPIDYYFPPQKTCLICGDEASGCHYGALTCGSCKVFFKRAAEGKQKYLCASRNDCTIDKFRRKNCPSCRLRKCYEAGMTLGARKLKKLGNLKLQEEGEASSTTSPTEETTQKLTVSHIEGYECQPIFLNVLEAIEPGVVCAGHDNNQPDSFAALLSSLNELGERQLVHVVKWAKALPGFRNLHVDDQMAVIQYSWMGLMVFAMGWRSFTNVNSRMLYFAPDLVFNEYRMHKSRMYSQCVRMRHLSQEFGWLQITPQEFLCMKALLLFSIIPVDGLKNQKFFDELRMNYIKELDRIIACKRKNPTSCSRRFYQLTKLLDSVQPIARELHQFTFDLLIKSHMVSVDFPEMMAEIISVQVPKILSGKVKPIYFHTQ

Androgen receptor [19] = molecular target: T4, Androgen receptor; assay: Antagonist activity at androgen receptor expressed in mouse fibroblast L929 cells by HRE-tk luciferase assay

For `Fc1ccc(-c2ccc3[nH]c(=S)n(C4CCCC4)c3c2)cc1F`, the EC50 (Progesterone receptor [1]) was 0.0625 µM, the Activity [2] was “inactive” and the Efficacy [3] was 75%.

In the case of `CC(=O)O[C@]1(C(C)=O)CC[C@H]2[C@@H]3C[C@H](C)C4=CC(=O)CC[C@]4(C)[C@H]3CC[C@@]21C` [MEDROXYPROGESTERONE ACETATE], the ED5 (Rattus norvegicus [4]) is reported as 0.03 mg/kg and the Activity [2] is reported as “inactive”.

In the case of `CC(=O)[C@H]1CC[C@H]2[C@@H]3CCC4=CC(=O)CC[C@]4(C)[C@H]3CC[C@]12C` [PROGESTERONE], the Activity [2] is reported as “inactive”.

In the case of `CCC(CC)n1c(=O)[nH]c2ccc(-c3ccc(C#N)n3C)cc21`, the EC50 (Progesterone receptor [1]) is reported as > 3 µM and the IC50 (Progesterone receptor [5]) is reported as 0.0117 µM.

With `Cn1c(C#N)ccc1-c1ccc2[nH]c(=O)n(C3CCCC3)c2c1` the IC50 (Progesterone receptor [6]) was 0.0262 µM and the EC50 (Progesterone receptor [1]) was > 3 µM.

In the case of `CCC(CC)n1c(=S)[nH]c2ccc(-c3ccc(C#N)n3C)cc21`, the EC50 (Progesterone receptor [1]) is reported as 0.001 µM, the Activity [2] is reported as “inactive” and the Efficacy [3] is reported as 70%.

`CCC(CC)n1c(=S)[nH]c2ccc(-c3cc(F)cc(C#N)c3)cc21` gave an EC50 (Progesterone receptor [1]) of 0.27 µM, an inhibition [2] of 50% and an IC50 (Progesterone receptor [5]) of 0.0036 µM. It also gave an Efficacy [3] of 70%.

For `N#Cc1cc(F)cc(-c2ccc3[nH]c(=S)n(C4CCC4)c3c2)c1`, the EC50 (Progesterone receptor [1]) was 0.0027 µM, the Activity [2] was “inactive” and the Efficacy [3] was 60%.

In the case of `CCC(CC)n1c(=S)[nH]c2ccc(-c3ccc(F)c(Cl)c3)cc21`, the Activity [7] is reported as “inactive”, the inhibition [2] is reported as 60% and the IC50 (Progesterone receptor [5]) is reported as 0.0337 µM.

In the case of `Fc1ccc(-c2ccc3[nH]c(=S)n(C4CCCC4)c3c2)cc1Cl`, the EC50 (Progesterone receptor [1]) is reported as 0.0493 µM, the Activity [2] is reported as “inactive” and the Efficacy [3] is reported as 55%.

`Cn1c(C#N)ccc1-c1ccc2c(c1)C(C)(C)OC(=S)N2` [TANAPROGET] showed an ED100 (Cynomolgus monkey) of 0.01 mg/kg.

With `Cn1c(C#N)ccc1-c1ccc2[nH]c(=O)n(C3CCC3)c2c1` the EC50 (Progesterone receptor [1]) was > 3 µM.

With `Cn1c(C#N)ccc1-c1ccc2[nH]c(=S)n(C3CCC3)c2c1` the EC50 (Progesterone receptor [1]) was 0.0005 µM, the Activity [2] was “inactive” and the Efficacy [3] was 70%.

In the case of `Cn1c(C#N)ccc1-c1ccc2[nH]c(=S)n(C3CCCC3)c2c1`, the IC50 (Progesterone receptor [6]) is reported as 0.0004 µM, the EC50 (Progesterone receptor [1]) is reported as 0.0001 µM and the Activity [2] is reported as “inactive”. The Efficacy [3] was 75%, the EC50 (Glucocorticoid receptor [8]) was > 10 µM and the IC50 (Glucocorticoid receptor [9]) was 0.099 µM. The ED50 (Rattus norvegicus [10]) was 0.02 mg/kg, the ED50 (Rattus norvegicus [11]) was 0.003 mg/kg and the clearance [12] was 1.5 L/h/kg. The Vd [13] was 7.6 L/kg, the half-life [14] was 4.4 h and the AUC(0-inf) [15] was 0.68 µg·h/mL. It also gave an AUC(0-inf) [16] of 0.48 µg·h/mL, a bioavailability [17] of 71% and an ED100 (Cynomolgus monkey) of 0.03 mg/kg. For the same compound, the EC50 (Androgen receptor [18]) was > 10 µM and the IC50 (Androgen receptor [19]) was 1 µM.
